Source: PubChem BioAssay (The Scripps Research Institute Molecular Screening Center)
GalR3 antag: antagonists of human GalR3. O60755. HEK293 GalR3-CNG cAMP membrane potential fluorescence; galR3 body fused to GalR1 C-terminus. inhibition, % at 3 µM. actives 0.44% (n = 360,000). AID 651719;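 active = inhibition above the screen-wide average plus 3 SD, cut at about 13% in these data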;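 note: forskolin and galanin both at EC90 stimulate the cells; cAMP rise reported by CNG channel membrane potential dye signal; 0% = forskolin plus galanin with DMSO and 100% = forskolin alone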
OX1R antag-1: antagonists of human orexin 1 receptor (OX1R). O43613. actives 1.8% (n = 330,000). OX1R-expressing cells, FRET antagonist read-out. inhibition, % at 6.6 µM; in the data active = inhibition mostly above about 38%, no sharp cut-off; inactive = mostly below about 40%;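 note: 0% = agonist challenge alone and 100% = reference antagonist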
Target sequence (O43613 whole entry, looked up): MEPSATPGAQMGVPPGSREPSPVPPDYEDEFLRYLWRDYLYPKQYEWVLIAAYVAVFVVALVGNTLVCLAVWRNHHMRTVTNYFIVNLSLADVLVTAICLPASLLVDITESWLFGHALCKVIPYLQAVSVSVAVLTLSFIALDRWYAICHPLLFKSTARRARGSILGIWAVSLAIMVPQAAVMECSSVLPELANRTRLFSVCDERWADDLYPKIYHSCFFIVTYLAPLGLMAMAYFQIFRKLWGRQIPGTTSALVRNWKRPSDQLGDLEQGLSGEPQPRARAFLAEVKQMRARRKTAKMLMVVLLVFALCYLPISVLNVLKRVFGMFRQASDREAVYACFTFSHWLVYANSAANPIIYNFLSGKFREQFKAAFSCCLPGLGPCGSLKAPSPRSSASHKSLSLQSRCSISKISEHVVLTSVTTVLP
OX1R antag-2: human HCRTR1 antagonism | AID 434989 | O43613 | CHO/OX1R cells, Fluo-8 calcium fluorescence, orexin A | inhibition, % at 5 µM | actives 0.43% (n = 330,000);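 active = inhibition above its plate's threshold, mean inhibition of all tested compounds on the plate plus 3 SD, cut at about 37% in these data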;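 note: 0% = orexin A challenge wells and 100% = SB-334867-A antagonist wells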
CHO parental Ca: counter-screen: ATP calcium response change in parental CHO cells; parental CHO-K1, ATP-induced calcium, Fluo-8 fluorescence; inhibition, % at 5.6 µM; actives 0.63% (n = 330,000);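 active = inhibition above that plate's mean sample inhibition plus 3 SD, cut at about 26% in these data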;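 note: 0% = ATP-challenged DMSO wells and 100% = DMSO wells without ATP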
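Assay system: untransfected parental CHO cell line. Also added: ATP agonist challenge. Dosing: one dose, 5.6 µM nominal. Measured by: Fluo-8 fluorescence. Read-out: % inhibition. Benchmarks: ATP wells versus no-ATP DMSO wells. Repeats: no replicates.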
GPR7 antag: blocks human GPR7 receptor signaling | GPR7-expressing cells, fluorescence antagonist assay | inhibition, % at 4.4 µM | actives 1.1% (n = 290,000) | P48145; in the data active = inhibition above about 16%, passing the limit was not always enough;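 note: cells stimulated with the agonist NPW; 0% = agonist with vehicle and 100% = vehicle without agonist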
GPR7 antag cf: human GPR7 antagonism, confirmation assay; shares compounds with GPR7 antag; inhibition, % at 4.4 µM; GPR7-expressing cells, calcium fluorescence antagonist mode; actives 52% (n = 2,400); AID 1952; in the data active = inhibition above about 24%;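 note: stimulated with the GPR7 agonist NPW; 0% = agonist plus vehicle and 100% = vehicle alone without agonist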
MCHR1 antag: counter-screen for GPR7 antagonists: antagonists of human MCHR1; inhibition, % at 4.4 µM; MCHR1-expressing cells, fluorescence antagonist assay; actives 62% (n = 2,400); AID 2148; shares compounds with GPR7 antag; in the data active = inhibition above about 22%;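 note: 0% = vehicle with agonist and 100% = vehicle without agonist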
* = called active by the depositor; nt = no result given. Compounds with a hit are over-represented: about 3.1% of the library has one in this group of screens.

SMILES	GalR3 antag	OX1R antag-1	OX1R antag-2	CHO parental Ca	GPR7 antag	GPR7 antag cf	MCHR1 antag
CNC(=O)Nc1cccc(-c2ccnc(C)n2)c1	7	0	-5	10	13	nt	nt
CCC(C)n1c(=N)c(C#N)cc2c(=O)n3ccccc3nc21 (stereo unspecified)	0	18	-14	-8	-17	nt	nt
COc1ccc(C/C(=N\OC(C)=O)c2ccc(OC)cc2)cc1	nt	11	-12	6	40*	15	19
CN(C)CCNc1nc2sc3c(c2c(=O)n1CCc1ccccc1)CCCCC3	-5	7	-6	10	26*	43*	57*
C[n+]1ccn(CC(=O)c2cc(C(C)(C)C)c(O)c(C(C)(C)C)c2)c1	-10	-1	-3	-9	-18	nt	nt
CCCNC(=O)c1nnsc1S(=O)c1ccc(Cl)cc1 (stereo unspecified)	3	nt	nt	nt	16	nt	nt
COc1cccc(NC(=O)CS(=O)(=O)c2cccc3nsnc23)c1	-7	53	-21	-6	13	nt	nt
COc1ccc(NC(=O)Cc2ccccc2)cn1	-5	4	-4	-4	-4	nt	nt
C[C@@H]1CN([C@@H](C)CO)C(=O)c2cccc(NC(=O)C3CCOCC3)c2O[C@H]1CN(C)S(=O)(=O)c1ccc(Cl)cc1	-6	4	-9	-5	nt	nt	nt
O=C(N/N=C/c1ccc([N+](=O)[O-])o1)c1ccncc1	-2	55*	9	-16	0	nt	nt
CN(c1ccccc1)S(=O)(=O)c1ccc(NC(=O)c2nc(S(C)(=O)=O)ncc2Cl)cc1	-5	37	38	32	92*	91*	102*
CCC(C)(C(=O)NC1CCCCC1)N(Cc1ccco1)C(=O)c1ccc2c(c1)OCO2 (stereo unspecified)	-7	12	-33	-16	34*	34*	12
COc1ccc(C(CCNC(C)c2ccccc2)c2ccc(F)cc2)cc1 (stereo unspecified)	-10	7	1	-1	40*	47*	56*
Cc1ccc2c(c1)N(CC(=O)OC(CC(C)C)C(=O)NC1CCCC1)C(=O)CO2 (stereo unspecified)	-7	25	-33	-14	29*	30*	33*
O=C1c2cccc(OCC(=O)N3CCCc4ccccc43)c2CCN1Cc1ccc(Br)cc1	-3	25	-15	-22	31*	35*	58*
COc1cc(Cl)c(C)cc1NC(=O)COC(=O)C(NS(=O)(=O)c1ccc(Cl)cc1)C(C)O (stereo unspecified)	-10	-5	-17	9	-5	nt	nt
O=C(CN1C(=O)COc2ccc(S(=O)(=O)N3CCCC3)cc21)NC1CCCCCCC1	nt	-3	-24	-12	27*	-3	5
Cc1ccc(-c2cc([C@H]3[C@@H]4C=CCC[C@@]4(C)C(=O)N3Cc3ccccc3)ccc2F)cc1	-4	22	-59	-40	nt	nt	nt
CC(C)C[C@H]1CN=C(Nc2ccccc2)N1CC1CCC(C)CC1 (stereo partly specified)	nt	19	-36	-11	33*	30*	22*
O=C(Oc1ccc2c(c1)OCO2)c1ccc(F)cc1Cl	0	8	-24	-16	22*	18	13
COc1ccc(NC(=O)CN(C)CC(=O)c2[nH]c(C)c(C(C)=O)c2C)cc1	-6	6	-1	-6	nt	nt	nt
O=C(NCc1ccco1)c1sc2cc(Cl)ccc2c1Cl	-3	29	-27	-14	36*	22	31*
CC1CN(CC(O)COC(c2ccc(Cl)cc2)c2ccc(Cl)cc2)CC(C)O1 (stereo unspecified)	-6	13	-26	4	21*	9	40*
Cc1ccc(NC(=S)N2CCCC2)cc1Cl	1	nt	nt	nt	14	nt	nt
CC1(C(=O)N2CCN(Cc3ccccc3Cl)CC2)CC1(Cl)Cl (stereo unspecified)	-11	9	-13	-10	-2	nt	nt
SMILES	GalR3 antag	OX1R antag-1	OX1R antag-2	CHO parental Ca	GPR7 antag	GPR7 antag cf	MCHR1 antag
Cc1ccc(CN2CCC(CNC(=O)Nc3ccccc3F)CC2)cc1	-8	-4	-14	-9	-5	nt	nt
Clc1cccc(CN2CCc3c([nH]c4ccccc34)C2)c1Cl	-9	10	-25	-14	50*	47*	29*
Cc1nnc(NC(=O)c2cc(-c3ccncc3)nc3c(C)cccc23)s1	-4	17	-21	-15	-15	nt	nt
N/C(=N\OC(=O)c1ccc(Cl)c(Cl)c1)c1ccccn1	-6	18	-27	-8	10	nt	nt
COc1ccc(C)c2sc(N(CCN(C)C)C(=O)/C=C/c3cccs3)nc12	-15	8	-7	-6	29*	38*	38*
COC(=O)C1=C(C)N(Cc2ccc(C(F)(F)F)cc2)C(=NCc2ccc3c(c2)OCO3)NC1c1ccccc1 (stereo unspecified)	-4	nt	nt	nt	nt	nt	nt
NS(=O)(=O)c1ccc(CCNC(=O)COC(=O)C2CCC2)cc1	-7	19	-13	-18	38*	-3	-5
O=S(=O)(Nc1ncccn1)c1ccc(NC(=S)NCCc2ccccc2)cc1	-5	2	-8	6	-20	nt	nt
Cc1cccc(NS(=O)(=O)c2ccc(C(=O)NCC(c3ccccc3)N(C)C)cc2)c1C (stereo unspecified)	-4	nt	nt	nt	33*	47*	58*
CCOC(=O)Oc1ccc(/C=C2\N=C(C)OC2=O)cc1	-12	13	-16	-8	-12	nt	nt
O=C(Nc1ccccc1C(=O)Nc1ccc(Cl)cc1)c1cccnc1	-4	-5	-18	-27	-20	nt	nt
CCOc1ccc(-c2nc(CSCC(=O)NC3CCN(Cc4ccccc4)CC3)c(C)o2)cc1	-6	nt	nt	nt	nt	nt	nt
O=P(Cc1cc(Br)cc(Br)c1OCCO)(c1ccccc1)c1ccccc1	-6	42	-4	-35	33*	39*	20
CCCCn1c(N)c(Br)c(=O)[nH]c1=O	7	13	-9	-7	-8	nt	nt
O=C(COC(=O)C1CC2C=CC1C2)NCCc1ccccc1 (stereo unspecified)	-2	16	2	10	25*	12	1
CN(C)CCCNC(=O)c1ccc(-c2nc(-c3ccc(Cl)cc3)cs2)cc1	-8	14	-16	-7	41*	91*	92*
CCOC(=O)Cn1cc(/C=N/NC(=O)c2cc3ccccc3o2)c2ccccc21	-4	26	-9	-5	26*	-5	28*
CC(C)NS(=O)(=O)c1ccc(CCC(=O)N2CCCCC2)cc1	6	7	-24	13	23*	-12	2
COc1cccc(C(c2nnnn2C2CCCCC2)N2CCN(C/C=C/c3ccccc3)CC2)c1OC (stereo unspecified)	-6	nt	nt	nt	nt	nt	nt
Cc1cc([N+](=O)[O-])ccc1NC(=S)NC1CCCC1	-1	13	-9	15	-16	nt	nt
COC(=O)[C@@]1(Cc2ccc(F)cc2)[C@H]2c3cc(C(=O)N(C)C)n(Cc4ccccc4)c3C[C@H]2CN1C(=O)c1ccccc1	-7	38	-29	-18	nt	nt	18
